Legend:
SEM cells = test: Proliferation, viable cell count by trypan blue exclusion; assay type: cell-based, human; conditions: 72 h
Outline: (§1)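 Human B-ALL (SEM, RS4;11) and T-ALL (Jurkat, CEM) lines were grown with 10% heat-inactivated FBS and penicillin/streptomycin at 37°C, 5% CO2. Cells took test compound at 0.1–5.0 μM (methods: 0.5–5.0 μM) or DMSO for up to 72 h. Viable cells were counted by trypan blue exclusion and expressed relative to control (100%). IC50 came from three separate experiments, each in triplicate.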

Jurkat cells = test: as above; assay type: cell-based, human; conditions: 72 h
Outline: as §1

CDK9/cyclin T1 = CDK9/cyclin T1 (Homo sapiens, UniProt P50750); test: Kinase activity screening; assay type: biochemical; conditions: FX-9 at 2.5 μM, ATP at Km (45 μM)
Outline: (§2)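 Radiometric substrate-phosphorylation screen covering a panel of 58 human kinases run by a contract service. […] Activity is given as a percentage of mean activity in positive control samples (100%). Values <30% were scored strong hits, 30–70% partial hits and >70% no hit.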

IGF-1R = IGF-1R (Homo sapiens, UniProt P08069); test: Kinase activity screening; assay type: biochemical; conditions: FX-9 at 2.5 μM, ATP at Km (200 μM)
Outline: as §2

PRAK = PRAK (Homo sapiens, UniProt Q8IW41); test: Kinase activity screening; assay type: biochemical; conditions: FX-9 at 2.5 μM, ATP at Km (15 μM)
Outline: (§3)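 Radiometric kinase-panel screen of 58 human kinases, measuring substrate phosphorylation. […] Activity is given as % of the mean positive-control kinase activity (100%). Below 30% counts as a strong hit, 30–70% as a partial hit, and above 70% as no hit.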

PI3 Kinase (p110a/p85a) = PI3 Kinase (p110a/p85a) (Homo sapiens, UniProt P42336); test: Kinase activity screening; assay type: biochemical; conditions: FX-9 at 2.5 μM, ATP at Km (200 μM)
Outline: as §2

p-p38 = test: Western blot, SEM cells; assay type: cell-based, human; conditions: 2.5 μM or 5.0 μM, 48 h
Outline: (§4)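 SEM or RS4;11 cells took DMSO, 2.5 or 5.0 μM test compound for 48 h. Cells (1–5×10^6) were lysed in RIPA buffer with sonication, run on SDS gels, blotted to PVDF and imaged by near-infrared fluorescence. Bands were normalised to GAPDH, and the phospho/total protein ratio was set relative to DMSO control (=1).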

Aurora-A = Aurora-A (Homo sapiens, UniProt O14965); test: Kinase activity screening; assay type: biochemical; conditions: FX-9 at 2.5 μM, ATP at Km (15 μM)
Chain of Aurora-A (O14965 whole entry): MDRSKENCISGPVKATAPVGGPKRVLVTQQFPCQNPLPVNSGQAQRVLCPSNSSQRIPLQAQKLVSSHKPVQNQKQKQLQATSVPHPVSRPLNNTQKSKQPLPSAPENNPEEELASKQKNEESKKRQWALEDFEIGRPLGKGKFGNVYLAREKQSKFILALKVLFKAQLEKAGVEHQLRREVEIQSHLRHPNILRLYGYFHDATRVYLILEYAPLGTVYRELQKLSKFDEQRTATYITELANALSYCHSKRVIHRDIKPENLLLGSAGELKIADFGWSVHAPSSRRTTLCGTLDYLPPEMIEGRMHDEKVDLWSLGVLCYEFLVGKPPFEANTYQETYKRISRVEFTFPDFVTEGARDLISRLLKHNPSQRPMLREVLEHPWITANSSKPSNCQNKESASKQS
Outline: as §2

CDK1/cyclinB = CDK1/cyclinB (Homo sapiens, UniProt P06493); test: Kinase activity screening; assay type: biochemical; conditions: FX-9 at 2.5 μM, ATP at Km (45 μM)
Outline: as §2

KDR = KDR (Homo sapiens, UniProt P35968); test: Kinase activity screening; assay type: biochemical; conditions: FX-9 at 2.5 μM, ATP at Km (90 μM)
Outline: as §2

JAK2 = JAK2 (Homo sapiens, UniProt O60674); test: Kinase activity screening; assay type: biochemical; conditions: FX-9 at 2.5 μM, ATP at Km (45 μM)
Outline: as §2

MAPKAP-K2 = MAPKAP-K2 (Homo sapiens, UniProt P49137); test: Kinase activity screening; assay type: biochemical; conditions: FX-9 at 2.5 μM, ATP at Km (90 μM)
Chain of MAPKAP-K2 (P49137 whole entry): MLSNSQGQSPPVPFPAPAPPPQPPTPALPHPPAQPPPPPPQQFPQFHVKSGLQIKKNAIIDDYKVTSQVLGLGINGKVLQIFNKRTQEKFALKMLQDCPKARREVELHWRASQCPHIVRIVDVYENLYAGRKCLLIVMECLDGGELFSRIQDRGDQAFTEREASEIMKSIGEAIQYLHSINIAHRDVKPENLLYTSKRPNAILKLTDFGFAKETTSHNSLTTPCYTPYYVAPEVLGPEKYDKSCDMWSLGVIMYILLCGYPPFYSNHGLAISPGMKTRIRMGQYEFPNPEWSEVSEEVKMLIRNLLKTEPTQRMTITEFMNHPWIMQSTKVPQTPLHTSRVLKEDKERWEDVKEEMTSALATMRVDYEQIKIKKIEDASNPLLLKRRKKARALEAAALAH
Outline: as §2

Rse = Rse (Homo sapiens, UniProt Q06418); test: Kinase activity screening; assay type: biochemical; conditions: FX-9 at 2.5 μM, ATP at Km (45 μM)
Outline: as §3

cleaved caspase 3 = test: Western blot, RS4; assay type: cell-based, human; conditions: RS4;11, 2.5 μM and 5.0 μM, 48 h
Outline: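 SEM and RS4;11 cells were exposed to 2.5 or 5.0 μM test compound, or DMSO, for 48 h. Lysates of 1–5×10^6 cells were made in RIPA buffer with sonication. Cleaved caspase 3 was detected by western blot on PVDF with near-infrared imaging, using GAPDH as loading control.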

CHK1 = CHK1 (Homo sapiens, UniProt O14757); test: Kinase activity screening; assay type: biochemical; conditions: FX-9 at 2.5 μM, ATP at Km (90 μM)
Outline: as §2

CDK7/cyclinH/MAT1 = CDK7/cyclinH/MAT1 (Homo sapiens, UniProt P50613); test: Kinase activity screening; assay type: biochemical; conditions: FX-9 at 2.5 μM, ATP at Km (90 μM)
Chain of CDK7/cyclinH/MAT1 (P50613 whole entry): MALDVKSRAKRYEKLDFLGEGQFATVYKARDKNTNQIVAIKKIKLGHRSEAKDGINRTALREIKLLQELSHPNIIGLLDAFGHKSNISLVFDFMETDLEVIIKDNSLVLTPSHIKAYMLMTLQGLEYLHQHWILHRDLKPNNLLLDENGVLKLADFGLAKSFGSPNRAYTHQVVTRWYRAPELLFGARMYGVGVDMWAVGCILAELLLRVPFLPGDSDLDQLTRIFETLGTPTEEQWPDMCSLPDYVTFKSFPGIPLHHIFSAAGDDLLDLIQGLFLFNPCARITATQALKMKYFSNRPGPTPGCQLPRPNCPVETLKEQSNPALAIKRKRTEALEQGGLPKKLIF
Chain of CDK7/cyclinH/MAT1 (P51946 whole entry partner): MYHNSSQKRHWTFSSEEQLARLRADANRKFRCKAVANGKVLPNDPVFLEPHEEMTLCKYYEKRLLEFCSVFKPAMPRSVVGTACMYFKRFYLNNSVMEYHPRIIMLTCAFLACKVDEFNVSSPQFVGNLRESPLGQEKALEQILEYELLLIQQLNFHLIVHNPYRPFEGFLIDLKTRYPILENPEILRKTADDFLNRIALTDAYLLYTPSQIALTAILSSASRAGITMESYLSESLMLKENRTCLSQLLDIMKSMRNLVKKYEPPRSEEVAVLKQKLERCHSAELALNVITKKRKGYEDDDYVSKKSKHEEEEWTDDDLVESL
Chain of CDK7/cyclinH/MAT1 (P51948 whole entry partner): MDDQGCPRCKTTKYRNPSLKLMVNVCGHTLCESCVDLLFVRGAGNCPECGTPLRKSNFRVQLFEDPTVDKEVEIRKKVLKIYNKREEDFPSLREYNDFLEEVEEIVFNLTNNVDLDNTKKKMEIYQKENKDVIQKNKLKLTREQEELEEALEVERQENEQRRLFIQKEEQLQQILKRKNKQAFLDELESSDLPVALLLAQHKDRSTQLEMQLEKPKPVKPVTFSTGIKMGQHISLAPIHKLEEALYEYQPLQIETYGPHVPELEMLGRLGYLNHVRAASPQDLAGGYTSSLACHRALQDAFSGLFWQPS
Outline: as §2

MST1 = MST1 (Homo sapiens, UniProt Q13043); test: Kinase activity screening; assay type: biochemical; conditions: FX-9 at 2.5 μM, ATP at Km (90 μM)
Outline: as §2

Mnk2 = Mnk2 (Homo sapiens, UniProt Q9HBH9); test: Kinase activity screening; assay type: biochemical; conditions: FX-9 at 2.5 μM, ATP at Km (120 μM)
Chain of Mnk2 (Q9HBH9 whole entry): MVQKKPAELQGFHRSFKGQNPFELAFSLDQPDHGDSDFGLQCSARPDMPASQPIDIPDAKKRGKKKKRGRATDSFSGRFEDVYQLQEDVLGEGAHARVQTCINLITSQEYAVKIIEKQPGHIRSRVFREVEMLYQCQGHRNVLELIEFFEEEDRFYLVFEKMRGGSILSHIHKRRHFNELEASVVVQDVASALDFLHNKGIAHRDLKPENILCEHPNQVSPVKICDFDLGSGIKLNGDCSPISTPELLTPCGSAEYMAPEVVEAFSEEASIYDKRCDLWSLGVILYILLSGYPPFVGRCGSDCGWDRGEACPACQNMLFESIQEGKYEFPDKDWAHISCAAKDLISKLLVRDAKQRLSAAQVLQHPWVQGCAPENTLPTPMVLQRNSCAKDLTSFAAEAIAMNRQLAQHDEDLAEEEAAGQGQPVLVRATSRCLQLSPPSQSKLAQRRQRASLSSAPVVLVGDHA
Outline: as §2

mTOR = mTOR (Homo sapiens, UniProt P42345); test: Kinase activity screening; assay type: biochemical; conditions: FX-9 at 2.5 μM, ATP at Km (70 μM)
Outline: as §3

pSTAT3 = test: Western blot, SEM cells; assay type: cell-based, human; conditions: 2.5 μM or 5.0 μM, 48 h
Outline: as §4

B- and T-ALL cells = test: Proliferation, viable cell count by trypan blue exclusion; assay type: cell-based; conditions: Homo sapiens, read-out: IC50 values against B- and T-ALL cells
Outline: as §1

DRAK1 = DRAK1 (Homo sapiens, UniProt Q9UEE5); test: Kinase activity screening; assay type: biochemical; conditions: FX-9 at 2.5 μM, ATP at Km (10 μM)
Chain of DRAK1 (Q9UEE5 whole entry): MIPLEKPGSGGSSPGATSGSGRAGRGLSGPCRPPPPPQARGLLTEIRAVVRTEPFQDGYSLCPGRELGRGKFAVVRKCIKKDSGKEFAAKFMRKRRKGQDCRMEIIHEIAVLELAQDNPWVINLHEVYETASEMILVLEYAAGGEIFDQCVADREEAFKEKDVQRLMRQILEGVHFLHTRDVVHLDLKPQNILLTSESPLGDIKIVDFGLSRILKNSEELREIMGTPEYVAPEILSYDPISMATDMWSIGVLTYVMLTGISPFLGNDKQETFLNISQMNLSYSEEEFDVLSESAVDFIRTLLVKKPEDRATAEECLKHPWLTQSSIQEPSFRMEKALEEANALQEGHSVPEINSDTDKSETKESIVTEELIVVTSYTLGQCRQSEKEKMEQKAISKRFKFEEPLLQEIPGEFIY
Outline: as §2

pAKT = test: Western blot, SEM cells; assay type: cell-based, human; conditions: 2.5 μM or 5.0 μM, 48 h
Outline: as §4

ALK = ALK (Homo sapiens, UniProt Q9UM73); test: Kinase activity screening; assay type: biochemical; conditions: FX-9 at 2.5 μM, ATP at Km (200 μM)
Outline: as §2

PKG1α = PKG1α (Homo sapiens, UniProt Q13976); test: Kinase activity screening; assay type: biochemical; conditions: FX-9 at 2.5 μM, ATP at Km (90 μM)
Outline: as §3

eEF-2K = eEF-2K (Homo sapiens, UniProt O00418); test: Kinase activity screening; assay type: biochemical; conditions: FX-9 at 2.5 μM, ATP at Km (15 μM)
Chain of eEF-2K (O00418 whole entry): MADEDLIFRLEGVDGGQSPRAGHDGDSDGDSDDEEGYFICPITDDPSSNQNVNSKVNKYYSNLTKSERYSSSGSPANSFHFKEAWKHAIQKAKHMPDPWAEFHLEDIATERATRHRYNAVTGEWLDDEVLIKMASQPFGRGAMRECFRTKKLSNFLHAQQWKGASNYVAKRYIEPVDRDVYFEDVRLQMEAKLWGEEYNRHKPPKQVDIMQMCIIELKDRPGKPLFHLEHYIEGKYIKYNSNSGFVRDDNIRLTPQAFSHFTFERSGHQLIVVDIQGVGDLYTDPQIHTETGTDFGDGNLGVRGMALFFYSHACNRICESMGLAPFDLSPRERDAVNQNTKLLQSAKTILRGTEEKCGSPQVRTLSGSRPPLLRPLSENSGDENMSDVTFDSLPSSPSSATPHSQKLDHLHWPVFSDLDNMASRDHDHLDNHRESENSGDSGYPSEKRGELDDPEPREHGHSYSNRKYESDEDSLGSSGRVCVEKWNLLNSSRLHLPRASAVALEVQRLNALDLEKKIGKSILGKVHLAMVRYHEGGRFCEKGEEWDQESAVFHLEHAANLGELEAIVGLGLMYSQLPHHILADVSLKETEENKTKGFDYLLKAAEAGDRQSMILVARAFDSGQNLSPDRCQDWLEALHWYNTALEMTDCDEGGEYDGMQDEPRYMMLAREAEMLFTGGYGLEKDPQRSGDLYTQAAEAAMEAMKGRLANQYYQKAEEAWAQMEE
Outline: as §3

PI3 Kinase (p120g) = PI3 Kinase (p120g) (Homo sapiens, UniProt P48736); test: Kinase activity screening; assay type: biochemical; conditions: FX-9 at 2.5 μM, ATP at Km (100 μM)
Chain of PI3 Kinase (p120g) (P48736 whole entry): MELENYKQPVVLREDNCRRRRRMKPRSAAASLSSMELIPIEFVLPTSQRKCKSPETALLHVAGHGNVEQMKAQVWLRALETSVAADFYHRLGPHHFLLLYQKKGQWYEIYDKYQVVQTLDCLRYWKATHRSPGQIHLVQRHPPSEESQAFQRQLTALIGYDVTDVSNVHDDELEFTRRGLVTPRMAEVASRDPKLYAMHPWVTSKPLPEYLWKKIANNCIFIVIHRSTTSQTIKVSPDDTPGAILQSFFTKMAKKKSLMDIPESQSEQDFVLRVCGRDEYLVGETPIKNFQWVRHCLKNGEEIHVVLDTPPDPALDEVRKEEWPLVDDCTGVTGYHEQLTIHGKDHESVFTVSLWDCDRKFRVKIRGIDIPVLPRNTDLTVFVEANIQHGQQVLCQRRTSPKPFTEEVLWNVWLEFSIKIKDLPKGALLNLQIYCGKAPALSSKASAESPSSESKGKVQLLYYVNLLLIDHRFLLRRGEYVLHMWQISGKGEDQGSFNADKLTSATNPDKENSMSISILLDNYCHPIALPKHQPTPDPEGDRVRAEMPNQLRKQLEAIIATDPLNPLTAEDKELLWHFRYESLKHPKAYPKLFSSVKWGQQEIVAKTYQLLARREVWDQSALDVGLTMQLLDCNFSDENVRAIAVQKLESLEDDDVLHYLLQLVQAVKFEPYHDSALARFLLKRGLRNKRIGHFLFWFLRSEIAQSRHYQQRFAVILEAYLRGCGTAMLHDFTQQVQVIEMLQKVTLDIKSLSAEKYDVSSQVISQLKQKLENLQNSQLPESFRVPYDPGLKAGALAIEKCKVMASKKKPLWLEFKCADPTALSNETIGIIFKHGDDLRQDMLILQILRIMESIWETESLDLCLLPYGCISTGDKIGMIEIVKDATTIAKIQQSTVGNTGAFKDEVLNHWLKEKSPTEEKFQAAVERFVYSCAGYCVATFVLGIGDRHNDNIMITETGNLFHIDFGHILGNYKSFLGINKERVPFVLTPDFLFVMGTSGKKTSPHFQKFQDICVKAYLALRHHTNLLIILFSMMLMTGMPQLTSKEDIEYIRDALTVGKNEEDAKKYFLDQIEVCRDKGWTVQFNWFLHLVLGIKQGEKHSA
Outline: as §2

Abl = Abl (Homo sapiens, UniProt P00519); test: Kinase activity screening; assay type: biochemical; conditions: FX-9 at 2.5 μM, ATP at Km (45 μM)
Outline: as §2

CEM cells = test: Cell morphology, May Grünwald Giemsa staining; assay type: cell-based, human; conditions: 2.5 μM, 48 h
PI3 Kinase (p110d/p85a) = PI3 Kinase (p110d/p85a) (Homo sapiens, UniProt O00329); test: Kinase activity screening; assay type: biochemical; conditions: FX-9 at 2.5 μM, ATP at Km (200 μM)
Outline: as §2

Pim-1 = Pim-1 (Homo sapiens, UniProt P11309); test: Kinase activity screening; assay type: biochemical; conditions: FX-9 at 2.5 μM, ATP at Km (90 μM)
Chain of Pim-1 (P11309 whole entry): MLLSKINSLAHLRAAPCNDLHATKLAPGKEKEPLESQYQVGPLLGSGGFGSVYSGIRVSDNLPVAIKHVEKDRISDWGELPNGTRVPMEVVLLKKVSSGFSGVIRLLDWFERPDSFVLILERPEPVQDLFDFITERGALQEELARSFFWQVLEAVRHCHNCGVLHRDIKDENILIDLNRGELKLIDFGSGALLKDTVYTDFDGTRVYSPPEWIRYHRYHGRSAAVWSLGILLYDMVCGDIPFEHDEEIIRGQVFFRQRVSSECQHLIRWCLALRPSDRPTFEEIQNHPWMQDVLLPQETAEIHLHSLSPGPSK
Outline: as §3

[1] = Homo sapiens, read-out: IC50 based on proliferation

## Cc1ccc(-c2cc3ccccc3c(N)n2)cc1 [FX-9, 3-(p-Tolyl)isoquinolin-1-amine]
SEM cells; [1]
  IC50: 1.46 ± 0.01 µM
SEM cells; SEM, 0.5 μM
  Proliferation compared to control cells (=100%): 69.5%
Jurkat cells; 2.5 μM
  Proliferation compared to control cells (100%): 16.3%
Jurkat cells; [1]
  IC50: 1.67 ± 0.03 µM
CDK9/cyclin T1
  Kinase activity (% control): 86 % control
IGF-1R
  Kinase activity (% control): 89 % control
PRAK
  Kinase activity (% control): 79 % control
PI3 Kinase (p110a/p85a)
  Kinase activity (% control): 101 % control
p-p38
  p-p38 level (western blot): reduced
Aurora-A
  Kinase activity (% control): 92 % control
CDK1/cyclinB
  Kinase activity (% control): 97 % control
KDR
  Kinase activity (% control): 83 % control
JAK2
  Kinase activity (% control): 111 % control
MAPKAP-K2
  Kinase activity (% control): 87 % control
Rse
  Kinase activity (% control): 92 % control
Cleaved caspase 3
  cleaved caspase 3 protein (western blot): increased amount of cleaved caspase 3
CHK1
  Kinase activity (% control): 94 % control
CDK7/cyclinH/MAT1
  Kinase activity (% control): 91 % control
MST1
  Kinase activity (% control): 87 % control
Mnk2
  Kinase activity (% control): 90 % control
mTOR
  Kinase activity (% control): 100 % control
pSTAT3
  pSTAT3 level (western blot): reduced
B- and T-ALL cells
  IC50: 0.54 to 1.94 µM
DRAK1
  Kinase activity (% control): 81 % control
pAKT
  pAKT level (western blot): reduced
ALK
  Kinase activity (% control): 112 % control
PKG1α
  Kinase activity (% control): 98 % control
eEF-2K
  Kinase activity (% control): 86 % control
PI3 Kinase (p120g)
  Kinase activity (% control): 98 % control
Abl
  Kinase activity (% control): 96 % control
CEM cells
  cellular morphology (light microscopy): Extensive cytoplasmic vacuolization, karyopyknosis, and karyolysis
PI3 Kinase (p110d/p85a)
  Kinase activity (% control): 100 % control
Pim-1
  Kinase activity (% control): 99 % control

— PMC6720533 (Biomolecules & Therapeutics, 2019)
